The compounds below were run on Culex pipiens pallens (assay: Larvicidal activity against fourth-instar larval stage of Culex pipiens pallens (mosquito) assessed as mortality at 0.25 mg/l at 25 +/-1 degC measured after 8 days). Conditions: 192 h.
Type: functional
How it was run: (§1)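 Insects were laboratory-reared and the bioassay was repeated at 25 ± 1 °C as statistics required. Larvae were scored dead or alive, and mortality was corrected with Abbott's formula. Results are given as percentage mortality on a 0–100 scale, where 0 is no activity and 100 is total kill. Hexaflumuron was run under the same conditions as the reference.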

| SMILES | mortality at 0.25 µg/mL [%] |
| --- | --- |
| O=C(NC(=O)c1c(F)cccc1F)Nc1cc(Cl)c(OC(F)(F)C(F)F)c(Cl)c1 [HEXAFLUMURON] | 100 |

Each compound was assayed on Culex pipiens pallens (assay: Larvicidal activity against fourth-instar larval stage of Culex pipiens pallens (mosquito) assessed as mortality at 2 mg/l at 25 +/-1 degC measured after 8 days). Conditions: 192 h.
Type: functional
How it was run: as §1

| SMILES | mortality at 2 µg/mL [%] |
| --- | --- |
| Cc1ccc(NC(=O)NC(=O)c2c(F)cccc2F)nn1 | 20 |
| CC(C)Oc1ccc(NC(=O)NC(=O)c2c(F)cccc2F)nn1 | 10 |
| CCOc1ccc(NC(=O)NC(=O)c2c(F)cccc2F)nn1 | 20 |
| O=C(NC(=O)c1c(F)cccc1F)Nc1ccc(Oc2ccccc2Cl)nn1 | 40 |
| O=C(NC(=O)c1c(F)cccc1F)Nc1ccc(OCc2ccc(Cl)cc2)nn1 | 10 |
| O=C(NC(=O)c1c(F)cccc1F)Nc1ccc(Oc2ccc(Cl)cc2Cl)nn1 | 60 |
| O=C(NC(=O)c1c(F)cccc1F)Nc1ccc(Oc2c(Cl)cc(Cl)cc2Cl)nn1 | 20 |
| O=C(NC(=O)c1c(F)cccc1F)Nc1ccc(Oc2ccc(Br)cc2)nn1 | 100 |
| COc1ccc(Oc2ccc(NC(=O)NC(=O)c3c(F)cccc3F)nn2)cc1 | 10 |
| Cc1ccc(Oc2ccc(NC(=O)NC(=O)c3c(F)cccc3F)nn2)cc1 | 0 |
| O=C(NC(=O)c1c(F)cccc1F)Nc1ccc(Oc2ccc(Cl)cc2)nn1 | 20 |

The compounds below were run on Culex pipiens pallens (assay: Larvicidal activity against fourth-instar larval stage of Culex pipiens pallens (mosquito) assessed as mortality at 1 mg/l at 25 +/-1 degC measured after 8 days). Conditions: 192 h.
Type: functional
How it was run: as §1

| SMILES | mortality at 1 µg/mL [%] |
| --- | --- |
| O=C(NC(=O)c1c(F)cccc1F)Nc1ccc(OCC(F)(F)F)nn1 | 30 |
| O=C(NC(=O)c1c(F)cccc1F)Nc1ccc(Oc2ccc(Br)cc2)nn1 | 90 |

What follows are compounds tested on Mythimna separata (assay: Larvicidal activity against fourth-instar larval stage of Mythimna separata (Oriental armyworm) in compound pretreated corn leaves assessed as mortality at 200 mg/l at 25 +/-1 degC measured after 4 days). Conditions: not given.
Type: functional
How it was run: as §1

| SMILES | mortality at 200 µg/mL [%] |
| --- | --- |
| Cc1ccc(NC(=O)NC(=O)c2c(F)cccc2F)nn1 | 10 |
| O=C(NC(=O)c1c(F)cccc1F)Nc1ccc(Sc2ccccc2)nn1 | 20 |
| CCCCSc1ccc(NC(=O)NC(=O)c2c(F)cccc2F)nn1 | 100 |
| CC(C)Oc1ccc(NC(=O)NC(=O)c2c(F)cccc2F)nn1 | 100 |
| CCOc1ccc(NC(=O)NC(=O)c2c(F)cccc2F)nn1 | 100 |
| O=C(NC(=O)c1c(F)cccc1F)Nc1ccc(Oc2ccccc2Cl)nn1 | 20 |
| O=C(NC(=O)c1c(F)cccc1F)Nc1ccc(OCc2ccc(Cl)cc2)nn1 | 10 |
| O=C(NC(=O)c1c(F)cccc1F)Nc1ccc(Oc2ccc(Cl)cc2Cl)nn1 | 20 |
| O=C(NC(=O)c1c(F)cccc1F)Nc1ccc(Oc2ccc(Br)cc2)nn1 | 30 |
| COc1ccc(Oc2ccc(NC(=O)NC(=O)c3c(F)cccc3F)nn2)cc1 | 10 |
| Cc1ccc(Oc2ccc(NC(=O)NC(=O)c3c(F)cccc3F)nn2)cc1 | 0 |
| O=C(NC(=O)c1c(F)cccc1F)Nc1ccc(Oc2ccc(Cl)cc2)nn1 | 10 |

These compounds were tested on Mythimna separata (assay: Larvicidal activity against fourth-instar larval stage of Mythimna separata (Oriental armyworm) in compound pretreated corn leaves assessed as mortality at 50 mg/l at 25 +/-1 degC measured after 4 days). Conditions: not given.
Type: functional
How it was run: as §1

| SMILES | mortality at 50 µg/mL [%] |
| --- | --- |
| CCCCSc1ccc(NC(=O)NC(=O)c2c(F)cccc2F)nn1 | 90 |
| CC(C)Oc1ccc(NC(=O)NC(=O)c2c(F)cccc2F)nn1 | 70 |
| CCOc1ccc(NC(=O)NC(=O)c2c(F)cccc2F)nn1 | 80 |

Each compound was assayed on Mythimna separata (assay: Larvicidal activity against fourth-instar larval stage of Mythimna separata (Oriental armyworm) in compound pretreated corn leaves assessed as mortality at 10 mg/l at 25 +/-1 degC measured after 4 days). Conditions: not given.
Type: functional
How it was run: as §1

| SMILES | mortality at 10 µg/mL [%] |
| --- | --- |
| O=C(NC(=O)c1c(F)cccc1F)Nc1ccc(OCC(F)(F)F)nn1 | 80 |
| O=C(NC(=O)c1c(F)cccc1F)Nc1cc(Cl)c(OC(F)(F)C(F)F)c(Cl)c1 [HEXAFLUMURON] | 80 |

These compounds were tested on Mythimna separata (assay: Larvicidal activity against fourth-instar larval stage of Mythimna separata (Oriental armyworm) in compound pretreated corn leaves assessed as mortality at 25 mg/l at 25 +/-1 degC measured after 4 days). Conditions: not given.
Type: functional
How it was run: as §1

| SMILES | mortality at 25 µg/mL [%] |
| --- | --- |
| O=C(NC(=O)c1c(F)cccc1F)Nc1ccc(OCC(F)(F)F)nn1 | 100 |

These compounds were tested on Mythimna separata (assay: Larvicidal activity against fourth-instar larval stage of Mythimna separata (Oriental armyworm) in compound pretreated corn leaves assessed as mortality at 100 mg/l at 25 +/-1 degC measured after 4 days). Conditions: not given.
Type: functional
How it was run: as §1

| SMILES | mortality at 100 µg/mL [%] |
| --- | --- |
| CCCCSc1ccc(NC(=O)NC(=O)c2c(F)cccc2F)nn1 | 100 |
| CC(C)Oc1ccc(NC(=O)NC(=O)c2c(F)cccc2F)nn1 | 100 |
| CCOc1ccc(NC(=O)NC(=O)c2c(F)cccc2F)nn1 | 100 |
| O=C(NC(=O)c1c(F)cccc1F)Nc1ccc(Oc2c(Cl)cc(Cl)cc2Cl)nn1 | 10 |

From ChEMBL document CHEMBL3046481, “Design, synthesis, and bioactivity study of novel benzoylpyridazyl ureas” (2009)
